# pPAFAH inh: pPAFAH (human) enzyme inhibition | AID 463082 | actives 1.5% (n = 330,000) | recombinant pPAFAH, FP-rhodamine probe fluorescence polarization | inhibition, % at 3.39 µM | Q13093;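 active means inhibition above the mean inhibition across the screen plus 3 SD, cut at about 25% in these data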;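 further: inhibitors block binding of the rhodamine activity-based probe so polarization drops; 0% = enzyme with DMSO and 100% = wells lacking pPAFAH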
# ABHD4 inh: inhibitors of mouse ABHD4. Q8VD66. purified mABHD4, FP-Rh probe fluorescence polarization. inhibition, % at 8.92 µM. actives 0.54% (n = 370,000);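 active means inhibition exceeding the mean over every tested compound plus 3 SD, cut at about 30% in these data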;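 further: 0% = plate median of compound wells and 100% = S159A mutant with DMSO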
#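 system = mouse ABHD4 enzyme, wild type | medium = HEPES pH 7.0, NaCl, Pluronic buffer | also added = FP-Rh probe | incubation = Enzyme–compound pre-incubation 45 min, then probe 60 min, both 25 °C | technique = fluorescence polarization, excitation 525 nm, emission 598 nm, BODIPY TMR filters | controls = S159A mutant high control, sample median low control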
# PAFAH1B3 FP inh: blocks human PAF acetylhydrolase 1B catalytic subunit 3. Q15102. recombinant PAFAH1B3, FP-rhodamine probe, fluorescence polarization. inhibition, % at 3.39 µM. actives 0.28% (n = 340,000);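 active means inhibition above the screen-wide average of all tested compounds plus 3 SD, cut at about 25% in these data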;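 further: 0% = enzyme with DMSO only and 100% = wells lacking PAFAH1B3 protein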
# Target sequence (Q15102 whole entry, looked up): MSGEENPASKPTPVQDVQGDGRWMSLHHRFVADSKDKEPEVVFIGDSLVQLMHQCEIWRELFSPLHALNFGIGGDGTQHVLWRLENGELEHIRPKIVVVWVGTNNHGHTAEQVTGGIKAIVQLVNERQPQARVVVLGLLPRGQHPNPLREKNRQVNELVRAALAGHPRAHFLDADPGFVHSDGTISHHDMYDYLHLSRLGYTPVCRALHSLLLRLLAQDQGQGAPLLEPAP
# HTRA1 inh: inhibitors of human serine peptidase HTRA1 | Q92743 | recombinant HTRA1, FP-rhodamine activity-based probe, fluorescence polarization | inhibition, % at 5.96 µM | actives 0.5% (n = 340,000); in the data active means inhibition above about 36%;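 further: 0% = enzyme with DMSO and 100% = wells lacking enzyme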
# PAFAH2 inh: inhibitors of human PAFAH2 | Q99487 | recombinant PAFAH2, FP-rhodamine activity probe, fluorescence polarization | inhibition, % at 3.39 µM | actives 0.99% (n = 340,000);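 active means inhibition above the mean over all tested compounds plus 3 SD, cut at about 30% in these data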;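 further: inhibitors block probe labeling of enzyme so polarization drops; 0% = enzyme with DMSO and 100% = wells lacking PAFAH2 protein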
# PAFAH1B2 FP inh: PAFAH1B2 (human) inhibition; P68402; recombinant PAFAH1B2, FP-rhodamine activity probe, fluorescence polarization; inhibition, % at 3.39 µM; actives 1.2% (n = 340,000);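 active means inhibition above the mean of all tested compounds plus 3 SD, cut at about 24% in these data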;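 further: 0% = enzyme with DMSO and 100% = wells lacking PAFAH1B2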
# Target sequence (P68402 whole entry, looked up): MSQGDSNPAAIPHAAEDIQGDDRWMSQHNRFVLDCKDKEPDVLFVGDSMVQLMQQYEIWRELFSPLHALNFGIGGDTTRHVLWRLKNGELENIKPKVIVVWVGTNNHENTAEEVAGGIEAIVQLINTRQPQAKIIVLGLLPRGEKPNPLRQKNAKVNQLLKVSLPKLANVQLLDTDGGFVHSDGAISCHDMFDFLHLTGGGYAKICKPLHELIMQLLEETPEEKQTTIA
# PAFAH1B3 confirm: confirmation of human PAFAH1B3 inhibitors; shares compounds with PAFAH1B3 FP inh; recombinant PAFAH1B3, FP-Rh activity-based probe, fluorescence polarization; inhibition, % at 3.39 µM; actives 30% (n = 390); AID 493032;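 active means average inhibition over triplicate runs above the hit cutoff set in the earlier primary screen, cut at about 25% in these data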;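 further: 0% = enzyme with DMSO and 100% = wells lacking PAFAH1B3 protein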
# HTRA1 conf: confirmation of human HTRA1 inhibitors; shares compounds with HTRA1 inh; recombinant HTRA1, FP-rhodamine activity-based probe, fluorescence polarization; inhibition, % at 5.96 µM; actives 66% (n = 1,600); AID 540248;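 active means mean inhibition over three repeats above a set limit taken from the earlier primary screen, cut at about 37% in these data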;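 further: 0% = HTRA1 with DMSO and 100% = wells lacking HTRA1; inhibitors block probe binding so polarization drops and inhibition rises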
# ABHD4 confirm: ABHD4 (mouse) inhibition, FP confirmation; shares compounds with ABHD4 inh; purified mABHD4, FP-Rh probe fluorescence polarization; inhibition, % at 8.92 µM; actives 55% (n = 1,800); AID 720658;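 active means mean inhibition across replicates above the hit cutoff set in the primary screen, cut at about 30% in these data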;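 further: 0% = wild-type ABHD4 with DMSO and 100% = catalytically dead S159A mutant with DMSO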
# The depositor's hits bear a star; . = not tested or not shown. Most compounds without a hit are left out; they make up all but 2.8% or so of the library.
SMILES,pPAFAH inh,ABHD4 inh,PAFAH1B3 FP inh,HTRA1 inh,PAFAH2 inh,PAFAH1B2 FP inh,PAFAH1B3 confirm,others
Oc1ccc(CCNc2c3ccccc3nc3ccccc23)cc1O,18,23,40*,62*,14,15,33*,HTRA1 conf=84*
CCC1=NN2C(=N)/C(=C\c3ccc(SCc4ccco4)o3)C(=O)N=C2S1,-9,-105,-66,-95,-19,-13,.,
COc1cc(/C=C/C(=O)CC(=O)/C=C/c2ccc(O)c(OC)c2)ccc1O,12,-31,26*,13,-21,12,10,
COc1ccc(N(C)C(=O)c2cc3c(s2)-c2ccc(Cl)cc2S(=O)(=O)C3)c(OC)c1,-3,4,3,0,3,-3,.,
COc1ccc(C2=CCN(C)C(=O)N2c2ccc([N+](=O)[O-])cc2)cc1,.,0,.,.,.,.,.,
Cc1cc(NS(=O)(=O)c2ccc(NC(=O)Cc3cccs3)cc2)no1,7,.,-3,-4,6,6,.,
O=c1c(O[C@@H]2O[C@H](CO)C(O)C2O)c(-c2ccc(O)c(O)c2)oc2cc(O)cc(O)c12 (stereo partly specified),-2,.,26*,6,-16,11,25,
CC12/C(=N/O)C3C4CC5C3/C(=N/O)C1C5C42 (stereo unspecified),0,-2,-4,-4,3,1,.,
Cc1ccc(NC(=O)CN(C)Cc2cccs2)cc1Cl,13,1,3,-14,5,-1,.,
CCNCC(=O)N1c2ccccc2CCc2ccc(NC(=O)OC(C)C)cc21,2,4,31*,-8,-1,0,7,
O=C1Nc2ccc(Br)cc2C12NNc1ccccc1O2 (stereo unspecified),29*,28,27*,49*,15,12,15,HTRA1 conf=62*
O=C1Nc2c(Cl)cc(Cl)cc2C1=O,.,0,43*,27,13,16,23,
CCCCCCCCN1C(=O)[C@@H](CC(=O)NCc2ccccc2)C[C@@]2(C(=O)OC)C1=C[C@H](C(C)C)O[C@@H]2C1CC1,.,-2,.,.,.,.,.,
Cc1nn(-c2ccc(F)cc2)c2nc(N)c(C#N)c(-c3ccc(O)c(O)c3)c12,.,-17,36*,59*,5,14,-3,HTRA1 conf=62*
O=C(Cn1c(-c2cncs2)nc2ccccc21)NCc1cccs1,.,-6,.,.,.,.,.,
S=C(Nc1ccc2nsnc2c1)NC1CCCCC1,8,-5,56*,1,6,15,2,
COC(=O)C1=C(C)N(Cc2ccc(C(F)(F)F)cc2)C(=NCc2ccc(OC)cc2)NC1c1ccccc1 (stereo unspecified),.,28,.,.,.,.,.,
O=C(CSc1nccc(=O)[nH]1)N1CCc2ccccc2C1,7,-3,28*,6,2,4,5,
CCOc1ccc(NC(=O)CN(C)C(=O)c2ccc3[nH]c4c(c3c2)CC(C)CC4)cc1OCC (stereo unspecified),6,0,-4,3,-4,4,.,
O=C(CNS(=O)(=O)c1ccc(F)cc1)N1CCN(c2ccccn2)CC1,.,1,.,.,.,.,.,
CC[C@]12c3[nH]c4cc(CCC(=O)N(C)C)ccc4c3CCN1C(=O)[C@@H](CC(=O)NCCN1CCOCC1)C[C@@H]2C(=O)N1CCN(C(=O)c2ccco2)CC1,-1,-1,-1,3,-5,1,.,
C=C(C)Cn1c(SCC(=O)N/N=C(\C)c2ccc(Br)cc2)nnc1-c1ccc(Br)cc1,.,-10,.,.,.,.,.,
CC1OC(CC(=O)O)CC2=C1C(=O)c1c(O)cccc1C2=O (stereo unspecified),.,40*,53*,19,14,13,22,ABHD4 confirm=44*
O=c1c2cccc3c2c(nn1CN1CCOCC1)-c1ccccc1-3,4,.,26*,0,7,8,36*,
CC(C)c1ccc(NC(=O)O[C@@H]2CC[C@@]34CCCN3C(=O)CCC[C@H]4C2)cc1,.,1,.,.,.,.,.,
SMILES,pPAFAH inh,ABHD4 inh,PAFAH1B3 FP inh,HTRA1 inh,PAFAH2 inh,PAFAH1B2 FP inh,PAFAH1B3 confirm,others
CCc1cc(/C(Cc2csc(C)n2)=N/O)c(O)cc1O,8,-1,29*,19,8,13,23,
Cc1c(Cl)cccc1NC(=O)CSc1sc2c(O)cc(=O)[nH]c2c1C#N,20,-11,4,-39,-1,8,.,
O=C1c2ccccc2C(=O)c2c1ccc(O)c2O,.,74*,30*,76*,12,6,20,HTRA1 conf=93*;ABHD4 confirm=88*
NC(=O)Cc1nc(-c2ccc(Br)cc2)cs1,0,-3,7,0,5,-1,.,
[O-][n+]1onc2c1CCc1nnc(-c3ccccc3)cc1-2,2,3,78*,-1,1,4,84*,
C=CCC[C@H](Cc1ccc(F)cc1)C(=O)OC[C@@H](NC(=O)[C@H](CC=C)CC(=O)NCCO)c1ccccc1,8,-12,4,-11,-1,4,.,
C/C(=N/Nc1ccc([N+](=O)[O-])cc1)c1c[nH]c2ccccc12,.,27,36*,46*,3,10,16,HTRA1 conf=81*
Cc1ccc(C(=O)NCC(=O)OCC(=O)NC(C)c2ccccc2)s1 (stereo unspecified),-6,-4,4,6,7,0,.,
CCOC(=O)C1CCCN(S(=O)(=O)c2cc3c(cc2Br)CCN3C(=O)CC)C1 (stereo unspecified),.,-3,.,.,.,.,.,
Cc1occc1-c1nnc(SCC(=O)N[C@@H]2CCc3ccccc32)n1-c1ccccc1,.,6,.,.,.,.,.,
Cn1c2c(c3ccccc31)CCSC2=O,-1,4,26*,1,-6,3,24,
COC(=O)c1ccc(Cn2ccc3ccc(-c4ccc5ccn(C(=O)C6CCCCC6)c5c4)cc32)cc1,.,-9,.,.,.,.,.,
COCCNC(=O)c1ccc(N2CC3CC(C2)c2cccc(=O)n2C3)c(NC(=O)c2c(F)cccc2F)c1 (stereo unspecified),4,-9,7,3,0,1,.,
COc1ccc(C(CCOC(=O)Oc2ccccc2)c2cc(OC)cc(OC)c2)cc1 (stereo unspecified),.,-8,.,.,.,.,.,
O=C(C1=C(c2ccccc2)C(=O)c2ccccc2C1=O)c1ccccc1,.,9,58*,-10,8,11,26*,
NC(=O)C1CCCN(S(=O)(=O)c2ccc3ccccc3c2)C1 (stereo unspecified),-4,3,4,5,1,3,.,
O=C1/C(=N\S(=O)(=O)c2cccs2)C([n+]2ccccc2)=C([O-])c2ccccc21,1,-1,49*,9,17,16,35*,
O=S(=O)(Nc1ccc(N=Nc2ccc(O)c3ccccc23)cc1)c1ccccc1,25,-3,36*,44*,12,18,17,HTRA1 conf=31
COc1cc(-c2nc3c4ccccc4nc(=S)n3[nH]2)cc(OC)c1OC,6,0,30*,-3,-2,5,25,
COC(=O)C1CN(Cc2ccccc2)CCS(=O)(=O)N1Cc1ccccc1 (stereo unspecified),.,-1,.,.,.,.,.,

# Compound activity as filed in PubChem.
